# Measured values reported in ChEMBL document CHEMBL5303300, “EUbOPEN Chemogenomics Library - Multiplex” (2023).
# “And” between values parts separate entries of the source, which are not always exact repeats. Equal entries are not always repeated.
# Key:
# Fibroblast = experiment: Multiplex assay against human fibroblast; type: toxicity, cell-based; conditions: number of replicates 2
# Procedure, shortened: (§1)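 On a CQ1 microscope at 37°C and 5% CO2, live cells were imaged after compound addition. They had been stained at seeding with Hoechst33342, BioTracker Green Microtubule Cytoskeleton Dye, MitoTracker Red and Annexin V Alexa Fluor 680. CellPathfinder machine-learning gating assigned cells to Hoechst high-intensity objects or normal cells, normal cells to healthy, pyknosed or fragmented nuclei, and pyknosed cells to mitotic or apoptotic. Tubulin, mitochondrial-mass and membrane-permeability phenotypes are per cents of healthy-nucleus cells.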
# HEK-293T = experiment: Multiplex assay against HEK293T; type: toxicity, cell-based; conditions: human, number of replicates 2; procedure, shortened: as §1
# [1] = 12 h, 1 µM, compound concentration 1 uM
# [2] = 12 h, 10 µM, compound concentration 10 uM
# [3] = 24 h, 1 µM, compound concentration 1 uM
# [4] = 24 h, 10 µM, compound concentration 10 uM
# [5] = 48 h, 1 µM, compound concentration 1 uM
# [6] = 48 h, 10 µM, compound concentration 10 uM
compound,measurement,setting,value
CCc1ncnc(N2CCN(C(C)=O)CC2)c1C#Cc1ccc(N)nc1.Cl.Cl,Population Apoptotic (%),Fibroblast; [1],39% and 41%
same,Population Fragmented Nuclei (%),Fibroblast; [1],26% and 16%
same,Population Healthy Nuclei (%),Fibroblast; [1],48% and 55%
same,Population Hoechst High Intensity Objects (%),Fibroblast; [1],0%
same,Population Membrane Permeable-Phenotype (%),Fibroblast; [1],8% and 9%
same,Population Mitochondria Different-Phenotype (%),Fibroblast; [1],1% and 2%
same,Population Mitotic Cells (%),Fibroblast; [1],60% and 58%
same,Population Normal (%),Fibroblast; [1],99%
same,Population Pyknosed Nuclei (%),Fibroblast; [1],24% and 28%
same,Population Tubulin-Different-Phenotype (%),Fibroblast; [1],20% and 15%
same,Total Cell Count,Fibroblast; [1],278 and 215
same,Population Apoptotic (%),Fibroblast; [2],47%
same,Population Fragmented Nuclei (%),Fibroblast; [2],19% and 25%
same,Population Healthy Nuclei (%),Fibroblast; [2],53% and 54%
same,Population Hoechst High Intensity Objects (%),Fibroblast; [2],0%
same,Population Membrane Permeable-Phenotype (%),Fibroblast; [2],4% and 8%
same,Population Mitochondria Different-Phenotype (%),Fibroblast; [2],4% and 0%
same,Population Mitotic Cells (%),Fibroblast; [2],52%
same,Population Normal (%),Fibroblast; [2],100%
same,Population Pyknosed Nuclei (%),Fibroblast; [2],26% and 19%
same,Population Tubulin-Different-Phenotype (%),Fibroblast; [2],41% and 42%
same,Total Cell Count,Fibroblast; [2],180 and 245
same,Population Apoptotic (%),Fibroblast; [3],53% and 46%
same,Population Fragmented Nuclei (%),Fibroblast; [3],28% and 10%
same,Population Healthy Nuclei (%),Fibroblast; [3],46% and 64%
same,Population Hoechst High Intensity Objects (%),Fibroblast; [3],1% and 0%
same,Population Membrane Permeable-Phenotype (%),Fibroblast; [3],12% and 4%
same,Population Mitochondria Different-Phenotype (%),Fibroblast; [3],0% and 1%
same,Population Mitotic Cells (%),Fibroblast; [3],46% and 53%
same,Population Normal (%),Fibroblast; [3],98% and 99%
same,Population Pyknosed Nuclei (%),Fibroblast; [3],25% and 24%
same,Population Tubulin-Different-Phenotype (%),Fibroblast; [3],12% and 9%
same,Total Cell Count,Fibroblast; [3],259 and 210
same,Population Apoptotic (%),Fibroblast; [4],65% and 63%
same,Population Fragmented Nuclei (%),Fibroblast; [4],18% and 31%
same,Population Healthy Nuclei (%),Fibroblast; [4],51% and 55%
same,Population Hoechst High Intensity Objects (%),Fibroblast; [4],0%
same,Population Membrane Permeable-Phenotype (%),Fibroblast; [4],4% and 6%
same,Population Mitochondria Different-Phenotype (%),Fibroblast; [4],5% and 0%
same,Population Mitotic Cells (%),Fibroblast; [4],34% and 36%
same,Population Normal (%),Fibroblast; [4],100% and 99%
same,Population Pyknosed Nuclei (%),Fibroblast; [4],29% and 12%
same,Population Tubulin-Different-Phenotype (%),Fibroblast; [4],37% and 27%
same,Total Cell Count,Fibroblast; [4],176 and 264
same,Population Apoptotic (%),Fibroblast; [5],48% and 54%
same,Population Fragmented Nuclei (%),Fibroblast; [5],28% and 14%
same,Population Healthy Nuclei (%),Fibroblast; [5],58% and 75%
same,Population Hoechst High Intensity Objects (%),Fibroblast; [5],1% and 0%
same,Population Membrane Permeable-Phenotype (%),Fibroblast; [5],5% and 6%
same,Population Mitochondria Different-Phenotype (%),Fibroblast; [5],0%
same,Population Mitotic Cells (%),Fibroblast; [5],51% and 45%
same,Population Normal (%),Fibroblast; [5],98% and 99%
same,Population Pyknosed Nuclei (%),Fibroblast; [5],12% and 10%
same,Population Tubulin-Different-Phenotype (%),Fibroblast; [5],10% and 7%
same,Total Cell Count,Fibroblast; [5],259 and 219
same,Population Apoptotic (%),Fibroblast; [6],62% and 68%
same,Population Fragmented Nuclei (%),Fibroblast; [6],13% and 21%
same,Population Healthy Nuclei (%),Fibroblast; [6],63% and 67%
same,Population Hoechst High Intensity Objects (%),Fibroblast; [6],0%
same,Population Membrane Permeable-Phenotype (%),Fibroblast; [6],5% and 1%
same,Population Mitochondria Different-Phenotype (%),Fibroblast; [6],8% and 0%
same,Population Mitotic Cells (%),Fibroblast; [6],37% and 32%
same,Population Normal (%),Fibroblast; [6],100%
same,Population Pyknosed Nuclei (%),Fibroblast; [6],22% and 10%
same,Population Tubulin-Different-Phenotype (%),Fibroblast; [6],36% and 25%
same,Total Cell Count,Fibroblast; [6],163 and 231
same,Population Apoptotic (%),HEK-293T; [1],62% and 67%
same,Population Fragmented Nuclei (%),HEK-293T; [1],5% and 4%
same,Population Healthy Nuclei (%),HEK-293T; [1],80% and 82%
same,Population Hoechst High Intensity Objects (%),HEK-293T; [1],12% and 10%
same,Population Membrane Permeable-Phenotype (%),HEK-293T; [1],2% and 0%
same,Population Mitochondria Different-Phenotype (%),HEK-293T; [1],40% and 39%
same,Population Mitotic Cells (%),HEK-293T; [1],37% and 32%
same,Population Normal (%),HEK-293T; [1],87% and 89%
same,Population Pyknosed Nuclei (%),HEK-293T; [1],13% and 12%
same,Population Tubulin-Different-Phenotype (%),HEK-293T; [1],62% and 57%
same,Total Cell Count,HEK-293T; [1],352 and 438
same,Population Apoptotic (%),HEK-293T; [2],79% and 66%
same,Population Fragmented Nuclei (%),HEK-293T; [2],5% and 4%
same,Population Healthy Nuclei (%),HEK-293T; [2],77%
same,Population Hoechst High Intensity Objects (%),HEK-293T; [2],15% and 9%
same,Population Membrane Permeable-Phenotype (%),HEK-293T; [2],0% and 1%
same,Population Mitochondria Different-Phenotype (%),HEK-293T; [2],60% and 59%
same,Population Mitotic Cells (%),HEK-293T; [2],20% and 33%
same,Population Normal (%),HEK-293T; [2],84% and 90%
same,Population Pyknosed Nuclei (%),HEK-293T; [2],16% and 17%
same,Population Tubulin-Different-Phenotype (%),HEK-293T; [2],80% and 76%
same,Total Cell Count,HEK-293T; [2],304 and 297
same,Population Apoptotic (%),HEK-293T; [3],66% and 56%
same,Population Fragmented Nuclei (%),HEK-293T; [3],8% and 11%
same,Population Healthy Nuclei (%),HEK-293T; [3],78% and 74%
same,Population Hoechst High Intensity Objects (%),HEK-293T; [3],15% and 23%
same,Population Membrane Permeable-Phenotype (%),HEK-293T; [3],1%
same,Population Mitochondria Different-Phenotype (%),HEK-293T; [3],41% and 42%
same,Population Mitotic Cells (%),HEK-293T; [3],33% and 43%
